Screening results from PubChem BioAssay.
bCat KO growth – beta-catenin-lacking colon tumor cell growth suppression. HCT116 beta-catenin knockout viability, CellTiter-Glo, 60 h; hits give low values. viability, % at 10 µM. 140,000 compounds, 1.5% hits. AID 818;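 active = viability at or under a set limit, the compound median less 4 SD, cut at about 6% in these data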;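 note: 0% = Hyamine 1622 control at 20 µM and 100% = untreated cell control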
PMI act satM6P – increases human PMI activity with near-saturating mannose 6-phosphate. P34949. activation factor at 20 µM. coupled PMI enzyme assay, resazurin fluorescence, 20 min; hits give high values; 1 = untreated enzyme, 0 = substrate-free blank. AID 1216. 190,000 compounds, 0.34% hits;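 active = activation factor of 2 or more at 20 µM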
Target sequence (P34949 whole entry, looked up): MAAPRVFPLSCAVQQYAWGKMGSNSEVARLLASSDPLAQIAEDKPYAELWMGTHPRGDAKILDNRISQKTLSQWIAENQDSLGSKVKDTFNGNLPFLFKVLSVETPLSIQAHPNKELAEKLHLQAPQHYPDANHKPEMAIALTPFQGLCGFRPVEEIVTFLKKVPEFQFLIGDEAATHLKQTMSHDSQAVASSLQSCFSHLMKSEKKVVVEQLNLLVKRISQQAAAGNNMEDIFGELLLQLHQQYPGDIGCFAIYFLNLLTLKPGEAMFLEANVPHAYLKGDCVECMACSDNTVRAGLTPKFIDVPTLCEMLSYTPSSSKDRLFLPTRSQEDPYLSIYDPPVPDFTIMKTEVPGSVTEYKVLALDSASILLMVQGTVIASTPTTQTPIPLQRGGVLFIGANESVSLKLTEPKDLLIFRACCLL
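assay system = human phosphomannose isomerase with PGI, G6PDH, diaphorase coupling enzymes | quantity = 15 ng/mL PMI | incubation = enzyme reaction with compound 20 min at room temperature | medium = HEPES pH 7.4 buffer with MgCl2 and Tween-20 | compound dosing = one concentration, 20 µM, in 1% DMSO | measured by = Diaphorase-driven resazurin-to-resorufin fluorescence, excitation 544, emission 590 nm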
PTEN del growth – suppresses growth of cells with PTEN deletion; 140,000 compounds, 1.2% hits; HCT116 PTEN-null viability, CellTiter-Glo, 60 h; hits give low values; viability, % at 10 µM;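 active = viability at or below a set limit, 4 SD under the median of all tested compounds, cut at about 3.7% in these data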;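 note: PTEN knockout HCT116 line with beta catenin targeted HCT116 as companion control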
Lmaj promast – Leishmania major promastigote growth inhibition. 200,000 compounds, 9% hits. inhibition, % at 10 µM. AID 1063. Leishmania major promastigotes, resazurin fluorescence viability; in the data active = inhibition above about 50%;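 note: promastigotes grown with compound for 44 hours at 28 °C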
PMI activator – activators of human phosphomannose isomerase; purified human PMI, coupled resazurin fluorescence, 20 min; hits give high values; 1 = vehicle control, 0 substrate-free wells; 190,000 compounds, 0.005% hits; activation factor at 20 µM;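 active = activation factor of 2 or more at 20 µM, relative to plate controls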
The depositor's hits bear a star; . = no result given. The list is not random: actives were taken first. Their share in the collection is about 9.6%.

SMILES	bCat KO growth	PMI act satM6P	PTEN del growth	Lmaj promast	PMI activator
N#Cc1ccccc1NC(=O)C1CC(=O)N(c2ccc3c4c(cccc24)CC3)C1 (stereo not drawn)	89	1	95	57*	0.9
OCCN1CCN(c2nc(N3CCCCC3)nc(N3CCCCC3)n2)CC1	89	1.1	85	12	1
Cc1noc(C)c1S(=O)(=O)N1CCN(c2ccccc2)CC1	96	1.1	91	-4	1
Cc1ccc(NC(=O)COC(=O)c2sccc2C)cc1S(=O)(=O)N1CCOCC1	90	1.3	88	5	1.1
COCCCn1c(SCc2ccccc2)nc2cc(OC)c(OC)cc2c1=N	75	0.9	69	64*	0.8
COc1ccc(C(c2nnnn2Cc2ccc(F)cc2)N2CCN(c3ccc(OC)cc3)CC2)cc1 (stereo not drawn)	85	0.7	93	94*	0.8
Cc1ccc(Cl)cc1NC(=O)c1ccccc1OCC(=O)Nc1ccc(Cl)cc1	27	1.1	2.9*	7	1
COc1ccc(-c2nc(-c3ccc4c(c3)OCO4)[nH]c2-c2ccc(OC)cc2)cc1	25	0.8	14	90*	0.8
COc1ccc(O)c(-c2[nH]ncc2C(=O)c2ccccc2)c1	106	1	97	5	1
CC(=O)N1CCc2c(sc(NC(=O)c3ccc([N+](=O)[O-])o3)c2C#N)C1	.	0.6	.	98*	0.4
COc1ccc(-c2cc(-c3cccs3)c(C#N)c(SCC(=O)NCc3ccccc3OC)n2)cc1	10	1.2	6	91*	1.1
O=C(N/N=C\c1cc(Cl)ccc1O)c1ccc(S(=O)(=O)N2CCCCC2)cc1	9	1.2	6	98*	1.2
CCCNC(=O)NCCc1c(C)[nH]c2ccccc12	99	1	100	0	1.1
CCOc1ccc(NC(=S)N/N=C(\C)Cc2ccc(OC)cc2)cc1	92	0.9	90	62*	0.8
Cc1cc(S(=O)(=O)NCCCN2CCOCC2)ccc1F	91	1	89	91*	1
Cc1ccc(-c2nc3sc(C(N)=O)c(N)c3c3c2CCCC3)cc1	65	2.4*	65	24	1.6
COc1ccc(NC(=O)C(Cl)=C(Cl)Cl)cn1	.	1	.	5	1.1
CCOC(=O)C1(CCOc2ccccc2)CCN(Cc2ccc3nonc3c2)CC1	.	1	.	92*	1
COc1ccc(/C=N/n2c(SC)nnc2-c2ccccc2)c(OC)c1OC	28	1	31	21	1
CCOc1ccc(NC(=O)CN2CCN(S(=O)(=O)c3ccc(Cl)cc3)CC2)cc1	69	0.9	60	-6	0.9
CC[n+]1c(/C=C/c2ccc(N(C)C)cc2)ccc2ccccc21	3.4*	1	2.1*	100*	0.7
O=[N+]([O-])c1cc(S(=O)(=O)NCCCN2CCOCC2)ccc1Cl	85	1.1	87	99*	1
CC1CCN(C(=O)CSc2nnc(Cc3cc(=O)[nH]c(=O)[nH]3)n2-c2ccc(Cl)cc2)CC1	92	1.2	86	-5	0.9
Cc1nc2ccc(NC(=O)c3ccc(S(=O)(=O)N4CCOCC4)cc3)cc2s1	88	1	96	27	1
CCOC(=O)CC(N)c1cccc([N+](=O)[O-])c1 (stereo not drawn)	.	1.1	.	-2	1.1
SMILES	bCat KO growth	PMI act satM6P	PTEN del growth	Lmaj promast	PMI activator
CC(C)NCC(O)COc1c(F)cc(Br)cc1F (stereo not drawn)	102	1	108	30	1
OCC1(CCOc2ccccc2)CCN(C2Cc3ccccc3C2)CC1	.	1	.	88*	0.9
CCN(c1ccccc1)S(=O)(=O)c1ccc(C(C(=O)OC)C(=O)OC)c([N+](=O)[O-])c1	.	1	.	99*	1
N#Cc1c[nH]n2c(=O)c3c(nc12)CCCC3	109	1	100	-4	1.1
O=C(OCCN1C(=O)c2cccc3c(N4CCOCC4)ccc(c23)C1=O)c1cc(Cl)cc(Cl)c1	17	1	19	71*	1
O=C(CCSCc1ccccc1F)NCCc1ccccc1	.	1.1	.	-4	1.1
COc1ccc(N(CC(=O)Nc2cccc(OC)c2)S(=O)(=O)c2c(C)nn(C)c2C)cc1	99	0.9	95	57*	1
CC(C)NCCOc1cccc(Br)c1	98	1.1	107	-2	1.1
COc1ccc(C(=O)N/N=C/c2ccc(OC)c(CN3CCc4cc(OC)c(OC)cc4C3C)c2)cc1 (stereo not drawn)	.	1	.	4	0.9
CC[n+]1ccc(/C=C/c2ccc(N(C)C)cc2)c2ccccc21	.	1	.	100*	1
CCc1ccc(NC(=S)N2CCCC(C(F)(F)F)C2)cc1 (stereo not drawn)	.	0.9	.	96*	0.9
Clc1cc(Br)ccc1OCCOCCN1CCOCC1	99	1	93	96*	1
Cc1ccc(-c2cc(N)n(Cc3ccc(Cl)cc3)n2)cc1	30	1	47	87*	0.9
O=C1ON=C(c2ccccc2)/C1=C/c1cccnc1	.	1	.	-2	1.2
CNCCCOc1cccc(OC(C)C)c1	104	0.9	112	1	0.9
CCC(=O)NC(c1ccc(OC)cc1)c1c(O)ccc2ccccc12 (stereo not drawn)	.	0.6	.	99*	0.8
COc1ccc2c(c1)-c1c(ssc1=S)C(C)(C)N2S(=O)(=O)c1ccc(C)cc1	14	0.9	14	92*	0.9
COc1cc([N+](=O)[O-])ccc1NC(=O)CC1SC(=Nc2ccc(F)cc2)N(CCC2=CCCCC2)C1=O (stereo not drawn)	8	0.9	12	34	0.8
COc1ccccc1N1CCN(C(=O)CSc2ncccc2-c2nc3ccccc3[nH]2)CC1	91	1.2	93	50*	1.1
CN1CCN(c2cc3c(c4c2[nH]c2ccccc24)C(=O)CC(C)(C)C3)CC1	1.4*	1	1.8*	95*	1
CCn1nc(CC(=O)O)c2ccccc2c1=O	.	1	.	-2	1
COc1cc2c(cc1NC(=O)C(C)NCc1ccccc1)oc1ccccc12 (stereo not drawn)	76	0.9	71	8	0.8
Cc1ccc(CN2CCC(c3cc(-c4cccs4)n[nH]3)CC2)cc1	.	1.1	.	94*	1
Cc1[nH]n(-c2cccc3ccccc23)c(=O)c1/C=N/NC(=O)c1cccc([N+](=O)[O-])c1	4.5*	1.2	3.6*	-5	1.1
CCN1CCCC1CNC(=O)c1cc2c(-c3cccc(OC)c3)nn(C)c2s1 (stereo not drawn)	2.6*	0.9	4	82*	0.9
Cc1ccc(C(C(=O)NC(C)(C)C)N(Cc2ccccc2)C(=O)c2snc(C(N)=O)c2N)o1 (stereo not drawn)	.	1	.	54*	1.1
CCCCn1c(NCc2ccc3c(c2)OCO3)nc2ccccc21	61	1.2	62	38	1.2
CCNC(=S)/N=C(\N)Nc1nc(C)c2cc(C)ccc2n1	.	1	.	81*	0.9
CCOCC(=O)NCc1ccc2c(c1)OCO2	90	0.8	97	-3	0.8
